Measured values from ChEMBL document CHEMBL3243989, “Antibacterial N-[omega, omega'-bis(alicyclic and aryl)-sec-alkyl]poly(methylene)triamine and -tetramine hydrochloride salts” (J Med Chem, 1979).
In brackets after ≈: the same amount, converted by molar mass. Activity calls are given as the source filed them. The calls are words filed in the database; no cut-off is given here.

Experiments:
Salmonella = test: Antibacterial activity against Salmonella schottmuelleri MB2837 assessed as growth inhibition; format: functional
Outline: (§1)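 MIC (µg/mL) by in vitro growth inhibition in an assay system at pH 7.4. Tetracycline was run routinely to check medium, incubation conditions and inoculum virility.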

Staphylococcus aureus [1] = test: Antibacterial activity against Staphylococcus aureus MB108 assessed as growth inhibition; format: functional; outline: as §1
Streptococcus pyogenes = test: Antibacterial activity against Streptococcus pyogenes assessed as growth inhibition at 2 to 8 ug/mL; format: functional, organism-based
Bacillus subtilis = test: Antibacterial activity against Bacillus subtilis MB964 assessed as growth inhibition; format: functional; outline: as §1
[2] = tested on: Corynebacterium pseudodiphtheriticum; test: Antibacterial activity against Corynebacterium pseudodiphtheriticum assessed as growth inhibition at 15 ug/mL; format: functional, organism-based
Pseudomonas aeruginosa [3] = test: Antibacterial activity against Pseudomonas aeruginosa MB2245 assessed as growth inhibition; format: functional; outline: as §1
Pseudomonas aeruginosa [4] = test: Antibacterial activity against Pseudomonas aeruginosa MB418 assessed as growth inhibition; format: functional; outline: as §1
Pasteurella multocida = test: Antibacterial activity against Pasteurella multocida MB7 assessed as growth inhibition at 2 to 8 ug/mL; format: functional, organism-based
[5] = tested on: Bordetella bronchiseptica; test: Antibacterial activity against Bordetella bronchiseptica MB905 assessed as growth inhibition; format: functional; outline: as §1
[6] = tested on: Bordetella bronchiseptica; test: Antibacterial activity against Bordetella bronchiseptica MB3551 assessed as growth inhibition; format: functional; outline: as §1
Proteus vulgaris = test: Antibacterial activity against Proteus vulgaris MB838 assessed as growth inhibition at 200 ug/mL; format: functional, organism-based
Staphylococcus aureus [7] = test: Antibacterial activity against Staphylococcus aureus MB2865 assessed as growth inhibition; format: functional; outline: as §1
Escherichia coli = test: Antibacterial activity against Escherichia coli MB2884 assessed as growth inhibition; format: functional; outline: as §1
Klebsiella aerogenes = test: Antibacterial activity against Klebsiella aerogenes MB1503 assessed as growth inhibition; format: functional; outline: as §1
[8] = Lipophilicity, log P of the compound; conditions: octanol/water
[9] = tested on: Corynebacterium pseudodiphtheriticum; test: Antibacterial activity against Corynebacterium pseudodiphtheriticum assessed as growth inhibition at 2 to 8 ug/mL; format: functional, organism-based
[10] = Metal chelate stability constant of the compound assessed as copper ion complex formation; format: physicochemical

SMILES	MIC (Salmonella)	MIC (Staphylococcus aureus [1])	growth inhibition (GI) (Streptococcus pyogenes)	MIC (Bacillus subtilis)	growth inhibition (GI) [2]	MIC (Pseudomonas aeruginosa [3])	MIC (Pseudomonas aeruginosa [4])	growth inhibition (GI) (Pasteurella multocida)	MIC [5]	MIC [6]	growth inhibition (GI) (Proteus vulgaris)	MIC (Staphylococcus aureus [7])	MIC (Escherichia coli)	MIC (Klebsiella aerogenes)	logP [8]	growth inhibition (GI) [9]	log K [10]
CC(C)(C)c1ccc(CCCC(CCCc2ccc(C(C)(C)C)cc2)NCCCNCCCNCCCN)cc1.Cl	15 µg/mL	30 µg/mL	Active	10 µg/mL	Active	100 µg/mL	80 µg/mL	Active	20 µg/mL	30 µg/mL	inactive	20 µg/mL	> 200 µg/mL	> 200 µg/mL	–	–	–
NCCNCCNCCN [TRIENTINE]	–	–	–	–	–	–	–	–	–	–	–	–	–	–	-0.82	–	–
CC1(C)C2CCC(C2)C1CCC(CCC1C2CCC(C2)C1(C)C)NCCN(CCN)CCN.Cl (centres undefined)	4 µg/mL	4 µg/mL	Active	4 µg/mL	–	8 µg/mL	50 µg/mL	Active	4 µg/mL	4 µg/mL	inactive	8 µg/mL	8 µg/mL	8 µg/mL	–	inactive	–
Cl.NCCCNCCCNC(CCCC1CCCCC1)CCCC1CCCCC1	4 µg/mL	4 µg/mL	Active	4 µg/mL	–	8 µg/mL	8 µg/mL	Active	4 µg/mL	4 µg/mL	inactive	8 µg/mL	8 µg/mL	4 µg/mL	–	inactive	–
Cl.NCCNCCNCCNC(CCC1CCCCC1)CCC1CCCCC1	4 µg/mL	6 µg/mL	Active	6 µg/mL	–	30 µg/mL	40 µg/mL	Active	6 µg/mL	4 µg/mL	inactive	30 µg/mL	20 µg/mL	15 µg/mL	–	inactive	–
Cc1ccc(C(C)(C)C)cc1CCCC(CCCc1cc(C(C)(C)C)ccc1C)NCCNCCNCCN.Cl	10 µg/mL	15 µg/mL	Active	4 µg/mL	–	80 µg/mL	50 µg/mL	Active	15 µg/mL	10 µg/mL	inactive	60 µg/mL	60 µg/mL	10 µg/mL	–	inactive	–
CC(C)(C)c1ccc(CCCC(CCCc2ccc(C(C)(C)C)cc2)NCCNCCNCCN)cc1.Cl	8 µg/mL	20 µg/mL	Active	15 µg/mL	–	100 µg/mL	100 µg/mL	Active	8 µg/mL	60 µg/mL	inactive	30 µg/mL	60 µg/mL	50 µg/mL	–	inactive	–
NCCCNCCCN [NORSPERMIDINE]	–	–	–	–	–	–	–	–	–	–	–	–	–	–	–	–	14.2
CC(C)c1ccc(CCCC(CCCc2ccc(C(C)C)cc2)NCCCNCCCN)cc1.Cl	10 µg/mL	20 µg/mL	Active	6 µg/mL	–	40 µg/mL	15 µg/mL	Active	10 µg/mL	10 µg/mL	inactive	20 µg/mL	40 µg/mL	20 µg/mL	–	inactive	–
CC1(C)C2CCC(C2)C1CCC(CCC1C2CCC(C2)C1(C)C)NCCCNCCCNCCCN.Cl (centres undefined)	6 µg/mL	15 µg/mL	Active	2 µg/mL	–	8 µg/mL	8 µg/mL	Active	2 µg/mL	2 µg/mL	inactive	8 µg/mL	10 µg/mL	30 µg/mL	–	inactive	–
CN(CCCNCCCN)C(CCC1CCCCC1)CCC1CCCCC1.Cl	1 µg/mL	10 µg/mL	Active	4 µg/mL	–	20 µg/mL	8 µg/mL	Active	6 µg/mL	4 µg/mL	inactive	30 µg/mL	8 µg/mL	4 µg/mL	–	inactive	–
Cl.NCCCNCCCNC(CC1CCCCC1)CC1CCCCC1	4 µg/mL	30 µg/mL	Active	10 µg/mL	–	40 µg/mL	60 µg/mL	Active	4 µg/mL	6 µg/mL	inactive	40 µg/mL	40 µg/mL	8 µg/mL	–	inactive	–
Cc1ccc(C(C)(C)C)cc1CCCC(CCCc1cc(C(C)(C)C)ccc1C)NCCCNCCCNCCCN.Cl	8 µg/mL	20 µg/mL	Active	6 µg/mL	–	50 µg/mL	40 µg/mL	Active	8 µg/mL	8 µg/mL	inactive	8 µg/mL	100 µg/mL	200 µg/mL	–	inactive	–
Cl.NCCCNCCCNC(CCc1ccc2ccccc2c1)CCc1ccc2ccccc2c1	8 µg/mL	6 µg/mL	Active	8 µg/mL	–	100 µg/mL	40 µg/mL	Active	4 µg/mL	4 µg/mL	inactive	8 µg/mL	15 µg/mL	20 µg/mL	–	inactive	–
CC1(C)C2CCC(C2)C1CCC(CCC1C2CCC(C2)C1(C)C)NCCCN(CCCN)CCCN.Cl (centres undefined)	4 µg/mL	6 µg/mL	Active	4 µg/mL	–	30 µg/mL	50 µg/mL	Active	4 µg/mL	2 µg/mL	inactive	4 µg/mL	50 µg/mL	30 µg/mL	–	inactive	–
Cl.NCCCNCCCNC(CCC1CCCC1)CCC1CCCC1	8 µg/mL	20 µg/mL	Active	6 µg/mL	–	30 µg/mL	60 µg/mL	Active	4 µg/mL	4 µg/mL	inactive	15 µg/mL	30 µg/mL	15 µg/mL	–	inactive	–
CC1(C)C2CCC(C2)C1CCC(CCC1C2CCC(C2)C1(C)C)NCCCN1CCN(CCCN)CC1.Cl (centres undefined)	6 µg/mL	6 µg/mL	Active	8 µg/mL	–	200 µg/mL	200 µg/mL	Active	4 µg/mL	8 µg/mL	inactive	20 µg/mL	20 µg/mL	4 µg/mL	–	inactive	–
CC(C)(C)c1ccc(CCCC(CCCc2ccc(C(C)(C)C)cc2)NCCCNCCCN)cc1.Cl	8 µg/mL	20 µg/mL	Active	8 µg/mL	–	40 µg/mL	80 µg/mL	Active	8 µg/mL	8 µg/mL	inactive	10 µg/mL	40 µg/mL	40 µg/mL	–	inactive	–
Cl.NCCCNCCCNC(CCC1CCCCC1)CCC1CCCCC1	2 µg/mL	2 µg/mL	Active	2 µg/mL	–	15 µg/mL	30 µg/mL	Active	2 µg/mL	2 µg/mL	inactive	10 µg/mL	15 µg/mL	6 µg/mL	–	inactive	–
NCCNCCCNCCN	–	–	–	–	–	–	–	–	–	–	–	–	–	–	–	–	23.9
CN(C)[C@@H]1C(O)=C(C(N)=O)C(=O)[C@@]2(O)C(O)=C3C(=O)c4c(O)cccc4[C@@](C)(O)[C@H]3C[C@@H]12 [TETRACYCLINE]	2 µg/mL (≈ 4.5 µM)	2 µg/mL (≈ 4.5 µM)	Active	2 µg/mL (≈ 4.5 µM)	–	30 µg/mL (≈ 67.5 µM)	20 µg/mL (≈ 45 µM)	Active	2 µg/mL (≈ 4.5 µM)	2 µg/mL (≈ 4.5 µM)	inactive	2 µg/mL (≈ 4.5 µM)	30 µg/mL (≈ 67.5 µM)	2 µg/mL (≈ 4.5 µM)	–	inactive	–
Cl.NCCNCCNCCNC(CCCC1CCCCC1)CCCC1CCCCC1	6 µg/mL	6 µg/mL	Active	4 µg/mL	–	30 µg/mL	30 µg/mL	Active	6 µg/mL	4 µg/mL	inactive	15 µg/mL	10 µg/mL	6 µg/mL	–	inactive	–
